UCH37 DUB inh = human UCH37 deubiquitinating enzyme inhibition; Q9Y5K5; purified proteasome/UCH37, Ub-AMC cleavage fluorescence; inhibition, % (no concentration beside the values); 330,000 tested, 0.33% active;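 active = mean inhibition over replicate wells above about 20%, limit read from the data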;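 also: 0% = compound-free wells with enzyme and 100% = wells lacking proteasome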
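assay system = human UCH37 enzyme supplied as purified proteasome complex | amount = proteasome at 0.15 nM in the dispensed enzyme solution | schedule = 30 min compound-proteasome preincubation then 25 min substrate reaction, room temperature | measured by = fluorescence, ex 355 nm, em 460 nm | benchmarks = no-proteasome wells (full inhibition) and compound-free wells (no inhibition)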
beta cell repl = induces beta-cell replication in MIN6 cells; proliferation, % at 10 µM; 330,000 tested, 0.29% active; MIN6 cells proliferation, ATPlite luminescence, 48 h; cells starved in 0.2% serum; 100% = growth in 10% serum; AID 2380;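 active = compounds whose signal lies at least 3.5 SD above the mean of all wells on their plate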;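 also: 0% = DMSO-treated cells in low-serum medium and 100% = 10% serum control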
NR1D1 modulator = Rev-erb alpha (human) modulation; activity, % at 10 µM; Rev-erbα–FITC-DNA binding, fluorescence polarization, 90 min; 370,000 tested, 0.79% active; P20393; AID 1259318;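 active = activity above about 14%, limit read from the data; passing the limit was not always enough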;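 also: 0% = DMSO wells with 35 nM protein and 100% = DMSO wells with 750 nM protein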
Target sequence (P20393 whole entry, looked up): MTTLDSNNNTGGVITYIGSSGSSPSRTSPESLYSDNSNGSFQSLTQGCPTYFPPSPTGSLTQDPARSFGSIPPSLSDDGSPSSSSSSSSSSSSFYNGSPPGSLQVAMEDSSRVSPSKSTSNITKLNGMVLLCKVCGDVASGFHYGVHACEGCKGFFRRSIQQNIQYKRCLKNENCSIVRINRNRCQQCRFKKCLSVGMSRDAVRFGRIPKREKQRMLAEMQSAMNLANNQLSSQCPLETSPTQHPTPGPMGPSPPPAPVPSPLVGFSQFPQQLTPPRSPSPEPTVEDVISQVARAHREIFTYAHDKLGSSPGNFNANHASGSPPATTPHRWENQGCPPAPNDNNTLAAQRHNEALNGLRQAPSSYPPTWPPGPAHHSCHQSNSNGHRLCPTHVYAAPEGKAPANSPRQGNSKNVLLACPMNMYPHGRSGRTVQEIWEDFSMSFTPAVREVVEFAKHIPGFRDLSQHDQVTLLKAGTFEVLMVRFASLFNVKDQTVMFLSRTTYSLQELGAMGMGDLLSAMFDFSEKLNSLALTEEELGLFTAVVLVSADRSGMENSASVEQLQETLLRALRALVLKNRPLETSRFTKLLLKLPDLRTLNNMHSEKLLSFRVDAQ
CR mimetic SO = yeast age-related superoxide inhibition as caloric restriction mimetic | S. cerevisiae aged cells, superoxide DHE fluorescence; stronger effect = lower value | superoxide response (% of plate mean), % at 10 µM | 330,000 tested, 0.18% active | AID 2690;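 active = superoxide response under a set limit, about three screen SD below normal, cut at about 65% in these data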;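 also: yeast aged for seven days with compound at 30 °C before DHE staining; 100% = average MFI of all compound-treated wells on the plate with controls excluded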
PG9 Ab binder = PG9 antibody binding by small molecule | 360,000 tested, 0.43% active | inhibition, % at 6.7 µM | TR-FRET gp120-PG9 antibody binding; in the data active = inhibition above about 8.5%
Rce1 inhib = blocks yeast Ras-converting enzyme; Q03530; yeast membranes, quenched prenylated peptide cleavage fluorescence; calls only; 290,000 tested, 0.27% active; AID 2563;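 active = fall in fluorescence gain of 50% or more versus controls, with final raw signal at or below 3038400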;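 also: plate controls were neutral control wells for no effect and wells lacking membranes for full effect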
NR1D1 mod conf = confirmation of modulators of human Rev-erb alpha DNA binding; Rev-erb alpha FITC-DNA binding, fluorescence polarization, 90 min; AID 1259319; activation, % at 25 µM; 3,000 tested, 61% active; shares compounds with NR1D1 modulator;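 active = activation at or above a set limit, or at least 3 SD above the negative control mean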;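 also: 0% = 35 nM protein with DMSO and 100% = 750 nM protein high control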
RORg counter = affects RORgamma DNA binding in a Rev-erb alpha counter-screen; IC50, µM; AID 1259320; 910 tested, 8% active; shares compounds with NR1D1 modulator; purified RORgamma protein-FITC-DNA binding, fluorescence polarization;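 active = Compounds whose fitted half-maximal concentration for disrupting protein-DNA binding is below 10 micromolar; the record names Rev-erb in its text, so the target is in doubt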
Active calls of the source: *; i = inactive; . = no result given. Hits are enriched below; roughly 1.9% of the tested compounds scored in any of these assays.

SMILES	UCH37 DUB inh	beta cell repl	NR1D1 modulator	CR mimetic SO	PG9 Ab binder	Rce1 inhib	NR1D1 mod conf	others
O=C(CSc1nnc(-c2cccs2)o1)OC1CCCCC1	0.2	-1.4	1.1	102.3	-3.0	i	.
COc1ccccc1Cc1c(-c2cccc(Cl)c2)nc2c(C)cc(Br)cn12	.	.	22.3*	.	2.2	.	10.8*
COc1cc(/C=C2\SC(=O)N(CCNC(=O)c3sc4cc(F)ccc4c3Cl)C2=O)cc(OC)c1OC	0.4	-3.3	72.1*	106.5	0.8	i	32.2*	RORg counter=i
O=C(Nc1ccccn1)c1cc(-c2ccc(Cl)s2)nc2ccccc12	-90.5	-5.5	0.1	109.7	-0.8	.	.
O=C(NN=Cc1ccc(Cl)c([N+](=O)[O-])c1)c1ccc2nc[nH]c2c1	4.5	.	.	.	.	.	.
O=C1c2cnc3nc(SCc4cccc(Cl)c4)nn3c2CC2c3ccccc3CCN12 (stereo not given)	-206.1	-3.9	33.5*	136.7	-2.4	i	10.8
Cc1ccc(OCC(=O)NN=Cc2ccccc2)c([N+](=O)[O-])c1	3.6	.	.	.	.	.	.
Cc1[nH]nc2nc(SCC(=O)NCCC3=CCCCC3)n(-c3ccc(Br)cc3)c(=N)c12	-11.5	-7.3	28.9*	93.3	1.2	i	30.0*	RORg counter=>40
Cn1cccc1C=NNC(=O)c1sc2cc(Cl)ccc2c1Cl	4.1	.	.	.	.	.	.
CCOc1ccc(NC(C)C(=O)NN=Cc2cccs2)cc1 (stereo not given)	2.8	.	.	.	.	.	.
O=C1/C(=C\c2cc(Cl)c(O)c(Cl)c2)SC(=S)N1Cc1ccccc1	.	.	67.3*	109.3	1.5	i	50.9*	RORg counter=i
CCc1nnc(NC(=O)CSc2nc(-c3ccc(F)cc3)cc(-c3ccccc3)c2C#N)s1	-10.2	.	37.7*	.	-0.2	.	15.7
CC(=NNC(=S)Nc1ccccc1C)c1cc2ccccc2o1	2.4	.	.	.	.	.	.
C=C(C)C1CC=C(C)C(=NNC(=S)Nc2ccc(C)cc2)C1 (stereo not given)	2.4	.	.	.	.	.	.
Cc1ccccc1Cn1cc(S(=O)(=O)c2ccc(C(C)C)cc2)c(=O)c2cc3c(cc21)OCO3	1.7	0.4	40.3*	89.9	0.1	.	21.3*
COCCn1c(=NC(=O)c2ccc(S(=O)(=O)N3CCc4ccccc4C3)cc2)sc2cc(S(N)(=O)=O)ccc21	-371.0	0.0	-1.6	121.5	-4.2	i	.
CCOC(=O)C(=NNc1ccccc1)Sc1nnnn1-c1ccc(C)cc1	-0.1	.	.	.	.	.	.
COc1cccc(-n2c([S-])c(C(=O)Nc3ccc(S(=O)(=O)N4CCOCC4)cc3)[n+]3cc(C(N)=O)ccc23)c1	-5.1	-3.9	61.8*	107.3	-1.6	i	62.6*	RORg counter=i
CCc1cc2c(C)cc(C)cc2nc1SCC(=O)Nc1cc(C)on1	5.4	-5.1	97.0*	122.6	0.4	i	18.8*
Nc1ccc(C(=O)N2CCCC2)cc1	3.8	-0.6	6.9	101.5	0.8	i	.
C=CCNC(=S)NN=Cc1ccc(N(CC)Cc2ccccc2)cc1	-67.9	.	.	.	.	.	.
O=C(CSc1nc(C2CC2)nc2sc3c(c12)CCCC3)NCc1ccco1	0.7	-1.3	26.6*	93.3	0.5	i	11.1
COCCn1c(=NC(=O)c2ccc(S(=O)(=O)N3CCCc4ccccc43)cc2)sc2cc(S(C)(=O)=O)ccc21	2.6	-0.4	11.4	108.2	-0.3	i	.
CN(C)c1ccc(P(=O)(Nc2cccc(C(F)(F)F)c2)N2CCOCC2)c(NC(=O)c2cccs2)c1 (stereo not given)	1.3	-6.2	32.5*	103.0	0.9	.	2.5
COc1ccccc1OCc1ccc(C(=O)NN=Cc2ccco2)cc1	2.9	.	.	.	.	.	.
SMILES	UCH37 DUB inh	beta cell repl	NR1D1 modulator	CR mimetic SO	PG9 Ab binder	Rce1 inhib	NR1D1 mod conf	others
O=C1NC(c2cccc3ccccc23)Nc2ccccc21 (stereo not given)	.	.	-6.3	.	-0.4	.	.
Cc1ccc(OCC(=O)NNC(=O)CSc2ncnc3sc(C)c(C)c23)cc1	3.6	-3.0	51.5*	122.3	-2.6	i	16.1
CCOC(=O)c1ccc(NC(=O)CSc2nc(N3CCOCC3)nc(N3CCOCC3)n2)cc1	5.9	-0.5	-1.7	124.9	-1.4	i	.
COc1ccc(NC(=O)CSc2nc3ccccc3cc2Cc2ccccc2)cc1	3.3	-3.5	27.0*	88.5	3.9	i	21.8*
Cc1cc(C)c2c3c(c(-c4ccccc4)n2n1)c(=O)n(C)c(=O)n3C	7.5	.	6.2	.	0.5	.	.
CC(=O)OC(C(O)=C(C#N)c1nc2ccccc2[nH]1)c1ccccc1 (stereo not given)	-36.4	.	.	.	.	.	.
O=C(Nc1cccc(-c2csc(Nc3ccccc3)n2)c1)c1ccccc1	-1.2	-8.6	-3.9	100.7	-1.2	i	.
COc1cccc(N2CCN(c3ccc4nnc(CCC(=O)Nc5cccc(C(C)=O)c5)n4n3)CC2)c1	-12.3	-0.4	27.0*	141.1	-1.5	i	8.2
CC(CC(=O)Nc1ccc(F)cc1)=NNC(=O)COc1ccccc1	5.3	.	.	.	.	.	.
S=c1[nH]nc(-c2cc(-c3ccccc3)n[nH]2)n1N=C/C=C/c1ccccc1	6.7	.	.	.	.	.	.
COC(=O)c1sc2nc3c(cc2c1N)C(=O)CC(C)(C)C3	1.4	-0.4	69.9*	101.8	-1.8	i	43.7*	RORg counter=>40
NC(=O)NC(=O)COC(=O)c1sc2ccccc2c1Cl	0.8	-2.2	9.6	99.0	-4.1	i	.
COCCn1c(=NC(=O)c2ccc3c(c2)OCCO3)sc2cc(S(N)(=O)=O)ccc21	-39.7	2.5	28.9*	110.4	7.1	i	38.3*	RORg counter=i
NC1=C(Cl)C(=O)c2ccccc2C1=O	.	.	-12.7	.	-8.2	.	.
O=C(CCCC(=O)OCC(=O)c1cccs1)Nc1ccc(Oc2ccccc2)cc1	3.1	-1.2	68.3*	105.6	-0.2	i	48.0*	RORg counter=>40
COC(=O)c1cc(C#N)c(NCc2ccc(Cl)cc2Cl)nc1C	-12.7	-3.1	23.5*	110.1	-1.3	i	7.2
COc1cccc(-n2nnnc2SCC(=O)Nc2ccc3c(c2)OCCO3)c1	2.9	0.0	30.3*	93.8	1.9	.	46.0*	RORg counter=i
CCC(C)OC(=O)c1cc(C)nc2c(Br)cc(Br)cc12 (stereo not given)	1.7	-5.6	46.1*	109.5	3.8	i	45.9*	RORg counter=>40
CN1/C(=C\C=N\O)C(C)(C)c2ccccc21	.	-3.6	-0.3	97.7	-2.4	i	.
Cc1cccc(-n2cc(-c3ccccc3)c3c(NN4CCOCC4)ncnc32)c1	1.8	-4.5	2.3	105.2	-1.6	i	.
CCN1/C(=C/c2ccc3cccc(C)c3[n+]2CC)Sc2ccccc21	12.5	-5.6	47.8*	133.8	-8.0	i	70.6*	RORg counter=>40
COc1ccc(C(=O)OCc2cc3cccc(C)c3[nH]c2=O)cc1	2.0	-1.0	58.6*	99.0	6.1	i	26.5*
Cc1cc(NS(=O)(=O)c2ccc(NC(=O)CSc3nnc(-c4ccco4)n3N)cc2)nc(C)n1	.	2.8	-4.8	83.8	-1.3	i	.
